Experiment [1] has as its target T1, T2R14 (Homo sapiens, UniProt Q9NYV8).
T1 sequence (Q9NYV8 1-317): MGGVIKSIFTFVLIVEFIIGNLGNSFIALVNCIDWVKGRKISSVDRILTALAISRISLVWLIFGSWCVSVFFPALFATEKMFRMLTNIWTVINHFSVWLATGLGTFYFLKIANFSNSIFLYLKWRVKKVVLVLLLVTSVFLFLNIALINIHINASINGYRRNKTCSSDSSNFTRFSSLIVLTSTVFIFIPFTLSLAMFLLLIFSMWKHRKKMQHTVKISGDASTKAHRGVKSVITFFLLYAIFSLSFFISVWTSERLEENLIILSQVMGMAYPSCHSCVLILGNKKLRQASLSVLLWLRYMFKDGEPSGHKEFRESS
The experiment in a line: Intracellular calcium mobilization in human bronchial epithelial. The format is cell-based.

Experiment [2] addresses T1, T2R14. Nature of the experiment: Intracellular calcium mobilization in HEK293T cells overexpressing T2R14. Format: cell-based. The conditions noted are these: for Intracellular calcium mobilization: HEK293T cells overexpressing T2R14, concentration series. Summed up: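 HEK293T cells overexpressing T2R14 were loaded for agonist-induced intracellular calcium mobilization. They were treated with increasing concentrations of the bacterial quorum-sensing molecule 3-oxo-C12-AHL (4.5–300 μM), tyrosol (15–1000 μM) or farnesol (7.5–500 μM).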
A general note: Calcium flux is commonly read through the fluorescence of an indicator in the cells.

Experiment [3] deals with CF HBE cells cultured at ALI. The experiment in a line: Total nitrate/nitrite release, fluorometric assay, CF HBE ALI cultures. The format is cell-based, human. Particulars: for Effect on AIP-1 stimulated nitrate release: inhibitor 10 μM with AIP-1 50 μM; for Effect on nitrate release evoked by C12: inhibitor 10 μM with C12 100 μM. In a few lines:
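Primary CF human bronchial epithelial cells, carrying scrambled shRNA or T2R14 knockdown, were seeded on collagen-coated Transwells at 500,000 cells/well and grown at air-liquid interface to day 30. The apical surface was exposed for 18 h to C12 (100 µM) or AIP-1 (50 µM), with or without gallein or U73122 (10 μM each). Apical secretions were mixed with reductase cofactor for 30 min at room temperature, then total nitrate/nitrite was read fluorometrically.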

The next experiment deals with NuLi-1 and CuFi-1 cells. The experiment in a line: cAMP response to CFTR corrector in airway epithelial cell lines. The format is cell-based, human. The conditions noted are these: 5 µM for 24 h.
[4] abbreviates: EC50, intracellular calcium mobilization, both BCF and BD cells.

Consider `CCCCCCCCCC(=O)CC(=O)N[C@H]1CCOC1=O` [C12, 3-oxo-12-AHL], for which the EC50 is roughly 100 µM on T2R14 [1] (read-out: EC50, intracellular calcium mobilization, both BCF and BD cells); roughly 60 µM at T2R14 [2] (read-out: EC50, intracellular calcium mobilization, HEK 293T cells overexpressing T2R14). Moreover, on T2R14 [2], the Intracellular calcium mobilization result is “concentration dependent increase in intracellular calcium mobilization”. Further, the “Total nitrate release vs untreated controls” value in experiment [3] (apical exposure 18 h, C12 100 μM, AIP-1 50 μM) was “significant elevation of total nitrate release”.

As to `OCCc1ccc(O)cc1` [tyrosol], the EC50 on T2R14 [1] (setting [4]) is roughly 100 µM. For the same compound, on T2R14 [2], the Intracellular calcium mobilization result was “concentration dependent increase in intracellular calcium mobilization”.

Take `CC(C)=CCC/C(C)=C/CC/C(C)=C/CO` [farnesol]: the EC50 at T2R14 [1] (setting [4]) is roughly 120 µM. Moreover, on T2R14 [2], the Intracellular calcium mobilization entry is “concentration dependent increase in intracellular calcium mobilization”.

Regarding `COc1ccc2c(c1)CC[C@@H]1[C@@H]2CC[C@]2(C)[C@@H](NCCCCCCN3C(=O)C=CC3=O)CC[C@@H]12` [U73122], in experiment [3], the “Effect on AIP-1 stimulated nitrate release” value was “without altering the AIP-1 stimulated release significantly” and the “Effect on nitrate release evoked by C12” value is reported as “reduced the nitrate release evoked by C12”.

On to `CN(C)CCOC(c1ccccc1)c1ccccc1` [DPH, diphenhydramine], for which the EC50 at T2R14 [1] (EC50, Ca2+ mobilization, all the cell types investigated (NuLi-1, CuFi-1, BD, BCF)) was roughly 500 µM.

Take `O=C1OC2(c3ccccc31)c1ccc(O)c(O)c1Oc1c2ccc(O)c1O` [Gallein]: in experiment [3], the “Effect on AIP-1 stimulated nitrate release” value is “without altering the AIP-1 stimulated release significantly” and the “Effect on nitrate release evoked by C12” value was “reduced the nitrate release evoked by C12”.

For `Cc1ccc(NC(=O)C2(c3ccc4c(c3)OC(F)(F)O4)CC2)nc1-c1cccc(C(=O)O)c1` [VX-809, lumacaftor], the “cAMP levels in response to forskolin” value is “significant increase in cAMP levels” with NuLi-1 and CuFi-1 cells (CuFi-1 cells); “No significant change” in the experiment with NuLi-1 and CuFi-1 cells (NuLi cells).

For orientation: EC50 means the midpoint of the concentration-response curve.
